Laboratory results reported in ChEMBL document CHEMBL1125797, “Synthesis, characterization and myocardial uptake of cationic bis(arene)technetium(I) complexes” (J Med Chem, 1991).

Key:
Rattus norvegicus [1] = organism: Rattus norvegicus; assay: The compound was tested for the plasma binding in rat; type: ADME, organism-based
Rattus norvegicus [2] = assay: Biodistribution of compound in rat kidney after 5 min of administration; type: ADME, organism-based; details: in vivo
Summary of the method: (§1)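 Female Sprague-Dawley rats (150–200 g) received the 99mTc complex in normal saline (~12.5 μCi/mL) via a lateral tail vein at ~25 μCi/kg. They were killed by cervical dislocation 5 min after injection. Tissues were washed with saline, blotted, weighed and γ-counted, and the read-out was percent injected dose per g tissue.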

Rattus norvegicus [3] = assay: Biodistribution of compound in rat liver after 5 min of administration; type: ADME, organism-based; details: in vivo; summary of the method: as §1
Rattus norvegicus [4] = assay: Biodistribution of compound in rat heart after 5 min of administration; type: ADME, organism-based; details: in vivo; summary of the method: as §1
Rattus norvegicus [5] = assay: Biodistribution of compound in rat blood after 5 min of administration; type: ADME, organism-based; details: in vivo; summary of the method: as §1
[6] = The compound was tested for the plasma binding in human; type: ADME, cell-free
Summary of the method: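 Fresh heparinized human plasma (1.0 mL, obtained daily) was spiked with 0.02 mL test solution and incubated about 15 min. Duplicate samples went through saline-equilibrated Sephadex G-25 desalting columns by centrifugation. Eluate and gel were γ-counted for 1 min or to 1% σ error. % bound = net cpm eluate / net cpm (eluate + gel) × 100.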

Rattus norvegicus [7] = assay: Biodistribution of compound in rat muscle after 5 min of administration; type: ADME, organism-based, Muscle tissue; details: in vivo
Summary of the method: as §1, with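 “the” for “the 99mTc”, “through” for “via”, “Rats” for “They”, “γ-counted to give” for “γ-counted, and the read-out was”, “dose/g” for “dose per g”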

Rattus norvegicus [8] = assay: Biodistribution of compound in rat lung after 5 min of administration; type: ADME, organism-based; details: in vivo
Summary of the method: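 Rats received the 99mTc complex in normal saline (~12.5 μCi/mL) by lateral tail vein injection at ~25 μCi/kg and were killed by cervical dislocation at the stated time. Tissues were washed with saline, blotted, weighed and γ-counted to give percent injected dose/g. Time-course values are averages of male and female rats.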

| Substance | Plasma binding (Rattus norvegicus [1]) | Dose/g (Rattus norvegicus [2]) | Dose/g (Rattus norvegicus [3]) | Dose/g (Rattus norvegicus [4]) | Dose/g (Rattus norvegicus [5]) | Plasma binding [6] | Dose/g (Rattus norvegicus [7]) | Dose/g (Rattus norvegicus [8]) |
| --- | --- | --- | --- | --- | --- | --- | --- | --- |
| Bis(1,2,3-trimethylbenzene)technetium | 6.6% | 9% | 1% | 1% | 0.13% | 24% | 0.27% | 0.66% |
| Bis(1,2,4-trimethylbenzene)technetium | 12% | 7% | 0.8% | 1.4% | 0.38% | 20% | 0.32% | 0.78% |
